Reference: ChEMBL document CHEMBL4002615, “Investigation of piperazine benzamides as human β3 adrenergic receptor agonists for the treatment of overactive bladder” (Bioorg Med Chem Lett, 2017)

Tests used:
[1] = biological target: T1, Beta-3 adrenergic receptor (Homo sapiens, UniProt P13945); test: Agonist activity at human beta3 adrenergic receptor
Outline: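 Human β3 receptor agonist EC50 given as the mean of at least two experiments.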
Target sequence in this assay (P13945 whole entry): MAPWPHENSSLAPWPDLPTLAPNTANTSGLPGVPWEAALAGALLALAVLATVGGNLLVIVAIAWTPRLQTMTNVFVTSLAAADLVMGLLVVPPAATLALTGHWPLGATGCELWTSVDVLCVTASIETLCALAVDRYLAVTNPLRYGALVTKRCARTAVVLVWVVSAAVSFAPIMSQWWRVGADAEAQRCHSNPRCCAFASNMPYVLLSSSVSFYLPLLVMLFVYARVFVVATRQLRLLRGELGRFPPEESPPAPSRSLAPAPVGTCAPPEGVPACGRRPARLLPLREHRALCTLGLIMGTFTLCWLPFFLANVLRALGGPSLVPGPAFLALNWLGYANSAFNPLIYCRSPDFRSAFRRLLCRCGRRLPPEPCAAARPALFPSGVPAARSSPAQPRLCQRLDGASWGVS

[2] = biological target: T1, Beta-3 adrenergic receptor; test: Agonist activity at human beta3 adrenergic receptor relative to R-(-)-isoproterenol
Target sequence in this assay (P13945 whole entry, looked up): as the sequence (P13945 whole entry) above

[3] = biological target: Beta-1 adrenergic receptor (Homo sapiens, UniProt P08588); test: Activity at human beta1 adrenergic receptor
Sequence of Beta-1 adrenergic receptor (P08588 whole entry): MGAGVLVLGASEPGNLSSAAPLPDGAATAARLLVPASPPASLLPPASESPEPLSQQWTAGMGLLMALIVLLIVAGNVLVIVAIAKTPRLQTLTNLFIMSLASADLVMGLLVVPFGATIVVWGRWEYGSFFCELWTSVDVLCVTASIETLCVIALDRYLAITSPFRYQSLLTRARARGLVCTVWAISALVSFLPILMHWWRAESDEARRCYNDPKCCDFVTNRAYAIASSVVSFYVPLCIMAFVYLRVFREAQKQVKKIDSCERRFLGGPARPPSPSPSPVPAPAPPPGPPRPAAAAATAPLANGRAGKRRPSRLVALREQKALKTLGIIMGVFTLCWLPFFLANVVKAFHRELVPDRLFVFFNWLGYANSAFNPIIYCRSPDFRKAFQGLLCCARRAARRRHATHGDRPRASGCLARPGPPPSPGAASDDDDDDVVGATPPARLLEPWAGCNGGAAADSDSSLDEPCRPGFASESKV

[4] = biological target: Beta-2 adrenergic receptor (Homo sapiens, UniProt P07550); test: Activity at human beta2 adrenergic receptor
Sequence of Beta-2 adrenergic receptor (P07550 whole entry): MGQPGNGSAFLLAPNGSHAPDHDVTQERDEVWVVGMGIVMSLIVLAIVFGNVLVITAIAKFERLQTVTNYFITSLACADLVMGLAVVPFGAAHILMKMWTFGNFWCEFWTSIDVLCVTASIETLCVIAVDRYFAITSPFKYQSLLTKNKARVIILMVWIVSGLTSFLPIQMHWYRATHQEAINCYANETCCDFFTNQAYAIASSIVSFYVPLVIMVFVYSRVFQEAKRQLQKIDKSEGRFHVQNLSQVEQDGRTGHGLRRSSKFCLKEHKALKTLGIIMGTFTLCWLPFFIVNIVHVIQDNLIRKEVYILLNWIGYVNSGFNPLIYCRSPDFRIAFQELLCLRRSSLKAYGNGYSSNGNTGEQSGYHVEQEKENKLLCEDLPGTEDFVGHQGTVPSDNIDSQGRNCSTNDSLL

[5] = biological target: Sodium channel protein type 5 subunit alpha (Homo sapiens, UniProt Q14524); test: Inhibition of human Nav1.5 by electrophysiology method
Sequence of Sodium channel protein type 5 subunit alpha (Q14524 whole entry): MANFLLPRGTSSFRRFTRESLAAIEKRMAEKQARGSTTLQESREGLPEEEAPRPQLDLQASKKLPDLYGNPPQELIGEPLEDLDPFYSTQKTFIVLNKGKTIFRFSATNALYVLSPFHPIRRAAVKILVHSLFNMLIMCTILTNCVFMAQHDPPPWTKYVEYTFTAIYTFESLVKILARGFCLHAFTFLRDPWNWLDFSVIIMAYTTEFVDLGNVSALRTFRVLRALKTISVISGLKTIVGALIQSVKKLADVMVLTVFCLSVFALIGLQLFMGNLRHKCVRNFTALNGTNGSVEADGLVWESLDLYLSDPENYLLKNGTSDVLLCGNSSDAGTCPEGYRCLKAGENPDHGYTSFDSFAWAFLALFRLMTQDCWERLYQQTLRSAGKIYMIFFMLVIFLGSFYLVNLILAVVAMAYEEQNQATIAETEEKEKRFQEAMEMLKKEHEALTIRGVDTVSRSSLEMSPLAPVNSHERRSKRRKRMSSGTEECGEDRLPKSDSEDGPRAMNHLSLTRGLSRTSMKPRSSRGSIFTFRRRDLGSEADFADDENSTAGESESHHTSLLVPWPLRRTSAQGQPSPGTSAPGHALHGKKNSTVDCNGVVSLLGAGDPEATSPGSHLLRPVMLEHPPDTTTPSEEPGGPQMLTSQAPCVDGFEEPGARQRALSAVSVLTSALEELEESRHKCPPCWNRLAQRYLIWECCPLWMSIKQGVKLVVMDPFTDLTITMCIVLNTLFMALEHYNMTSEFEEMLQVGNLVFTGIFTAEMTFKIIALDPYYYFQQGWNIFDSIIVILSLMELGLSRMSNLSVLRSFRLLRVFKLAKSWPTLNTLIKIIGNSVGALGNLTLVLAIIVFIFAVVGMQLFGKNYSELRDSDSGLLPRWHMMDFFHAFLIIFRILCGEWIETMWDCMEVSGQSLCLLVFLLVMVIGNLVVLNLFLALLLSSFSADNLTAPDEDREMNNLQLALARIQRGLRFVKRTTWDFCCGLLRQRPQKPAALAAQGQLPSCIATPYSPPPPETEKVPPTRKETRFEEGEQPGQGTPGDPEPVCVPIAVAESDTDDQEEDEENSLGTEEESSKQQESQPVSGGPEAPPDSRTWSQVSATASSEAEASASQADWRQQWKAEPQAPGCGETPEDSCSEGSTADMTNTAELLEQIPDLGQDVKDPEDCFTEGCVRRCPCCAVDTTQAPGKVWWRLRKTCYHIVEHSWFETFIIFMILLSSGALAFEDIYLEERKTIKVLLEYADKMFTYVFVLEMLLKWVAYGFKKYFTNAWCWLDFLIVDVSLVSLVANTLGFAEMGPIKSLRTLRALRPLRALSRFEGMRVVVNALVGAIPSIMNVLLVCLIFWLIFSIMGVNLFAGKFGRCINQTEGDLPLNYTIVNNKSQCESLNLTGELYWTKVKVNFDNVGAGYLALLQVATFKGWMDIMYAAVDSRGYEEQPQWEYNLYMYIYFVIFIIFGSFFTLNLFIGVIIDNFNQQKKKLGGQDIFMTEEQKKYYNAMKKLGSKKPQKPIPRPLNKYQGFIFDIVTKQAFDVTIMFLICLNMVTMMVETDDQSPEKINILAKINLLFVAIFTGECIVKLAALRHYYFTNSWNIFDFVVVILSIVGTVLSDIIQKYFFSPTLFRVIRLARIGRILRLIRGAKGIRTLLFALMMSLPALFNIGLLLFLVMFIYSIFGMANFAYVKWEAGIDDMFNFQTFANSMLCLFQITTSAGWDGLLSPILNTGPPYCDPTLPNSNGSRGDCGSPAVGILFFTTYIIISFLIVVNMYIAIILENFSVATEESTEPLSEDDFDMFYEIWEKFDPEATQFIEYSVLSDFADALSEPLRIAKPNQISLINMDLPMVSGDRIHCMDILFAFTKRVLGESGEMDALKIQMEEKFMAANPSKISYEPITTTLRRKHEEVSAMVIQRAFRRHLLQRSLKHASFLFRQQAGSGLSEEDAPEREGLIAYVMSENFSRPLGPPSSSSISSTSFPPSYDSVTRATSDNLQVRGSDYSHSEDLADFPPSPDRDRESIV

[6] = biological target: Sodium-dependent serotonin transporter (Homo sapiens, UniProt P31645); test: Inhibition of SERT (unknown origin)
Sequence of Sodium-dependent serotonin transporter (P31645 whole entry): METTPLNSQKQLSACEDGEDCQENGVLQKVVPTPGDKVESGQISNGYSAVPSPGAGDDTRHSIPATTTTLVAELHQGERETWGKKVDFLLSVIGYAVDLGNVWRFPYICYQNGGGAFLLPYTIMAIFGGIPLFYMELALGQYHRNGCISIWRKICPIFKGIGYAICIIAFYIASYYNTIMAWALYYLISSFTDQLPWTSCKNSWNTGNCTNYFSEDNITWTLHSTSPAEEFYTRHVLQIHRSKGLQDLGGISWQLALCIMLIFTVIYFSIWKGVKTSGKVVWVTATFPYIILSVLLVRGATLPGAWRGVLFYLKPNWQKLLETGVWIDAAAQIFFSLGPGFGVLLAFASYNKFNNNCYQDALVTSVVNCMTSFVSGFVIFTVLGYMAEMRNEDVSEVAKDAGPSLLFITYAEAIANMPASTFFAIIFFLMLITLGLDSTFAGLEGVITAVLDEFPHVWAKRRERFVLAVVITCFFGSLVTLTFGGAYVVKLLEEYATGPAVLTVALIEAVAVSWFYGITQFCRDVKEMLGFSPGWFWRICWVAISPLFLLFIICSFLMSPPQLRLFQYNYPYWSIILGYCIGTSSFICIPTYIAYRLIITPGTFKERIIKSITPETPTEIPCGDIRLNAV

[7] = Induction of phospholipidosis in human HepG2 cells; format: cell-based; conditions: read-out: A50
[8] = biological target: Sodium-dependent noradrenaline transporter (Homo sapiens, UniProt P23975); test: Inhibition of NET (unknown origin) expressed in HEK293 cells assessed as reduction in norepinephrine reuptake; format: cell-based
Sequence of Sodium-dependent noradrenaline transporter (P23975 whole entry): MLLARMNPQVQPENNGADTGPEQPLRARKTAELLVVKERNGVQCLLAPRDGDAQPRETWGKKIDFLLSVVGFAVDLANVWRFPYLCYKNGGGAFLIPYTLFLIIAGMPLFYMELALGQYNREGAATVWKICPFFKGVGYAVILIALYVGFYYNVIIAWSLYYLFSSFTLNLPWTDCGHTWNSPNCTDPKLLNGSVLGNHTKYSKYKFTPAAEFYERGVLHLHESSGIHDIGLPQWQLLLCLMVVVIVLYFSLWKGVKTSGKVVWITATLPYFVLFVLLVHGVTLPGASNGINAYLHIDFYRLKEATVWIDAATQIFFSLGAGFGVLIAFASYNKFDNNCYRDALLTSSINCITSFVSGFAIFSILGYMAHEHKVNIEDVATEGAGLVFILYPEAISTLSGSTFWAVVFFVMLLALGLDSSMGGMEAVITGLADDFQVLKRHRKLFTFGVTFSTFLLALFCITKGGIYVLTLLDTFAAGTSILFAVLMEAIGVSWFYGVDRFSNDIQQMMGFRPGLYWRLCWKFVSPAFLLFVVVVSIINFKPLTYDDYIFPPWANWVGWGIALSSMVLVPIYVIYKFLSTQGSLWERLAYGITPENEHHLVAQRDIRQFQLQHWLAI

[9] = Volume of distribution in rat at 1 mg/kg, iv or 2 mg/kg, po; format: ADME, organism-based; conditions: in vivo
[10] = Plasma clearance in rat at 1 mg/kg, iv or 2 mg/kg, po; format: ADME, organism-based
[11] = system: Rattus norvegicus; test: Unbound clearance in rat at 1 mg/kg, iv or 2 mg/kg, po; format: ADME, organism-based; conditions: in vivo
[12] = Half life in rat at 1 mg/kg, iv or 2 mg/kg, po; format: ADME, organism-based; conditions: in vivo
[13] = system: Rattus norvegicus; test: Total dose normalized AUC in rat 2 mg/kg, po; format: ADME, organism-based; conditions: in vivo
[14] = system: Rattus norvegicus; test: Unbound dose normalized AUC in rat 2 mg/kg, po; format: ADME, organism-based; conditions: in vivo
[15] = Oral bioavailability in rat 2 mg/kg; format: ADME, organism-based; conditions: in vivo
[16] = Unbound fraction in rat at 1 mg/kg, iv or 2 mg/kg, po; format: ADME, organism-based; conditions: in vivo
[17] = Plasma clearance in dog at 0.5 mg/kg, iv or 2 mg/kg, po; format: ADME, organism-based, Canis lupus familiaris
[18] = system: Canis familiaris; test: Unbound clearance in dog at 0.5 mg/kg, iv or 2 mg/kg, po; format: ADME, organism-based, Canis lupus familiaris; conditions: in vivo
[19] = Volume of distribution in dog at 0.5 mg/kg, iv or 2 mg/kg, po; format: ADME, organism-based, Canis lupus familiaris; conditions: in vivo
[20] = Half life in dog at 0.5 mg/kg, iv or 2 mg/kg, po; format: ADME, organism-based, Canis lupus familiaris; conditions: in vivo
[21] = system: Canis familiaris; test: Total dose normalized AUC in dog at 2 mg/kg, po; format: ADME, organism-based, Canis lupus familiaris; conditions: in vivo
[22] = system: Canis familiaris; test: Unbound dose normalized AUC in dog at 2 mg/kg, po; format: ADME, organism-based, Canis lupus familiaris; conditions: in vivo
[23] = Oral bioavailability in dog at 2 mg/kg; format: ADME, organism-based, Canis lupus familiaris; conditions: in vivo
[24] = Unbound fraction in dog at 0.5 mg/kg, iv or 2 mg/kg, po; format: ADME, organism-based, Canis lupus familiaris; conditions: in vivo
[25] = biological target: Voltage-gated inwardly rectifying potassium channel KCNH2 (Homo sapiens, UniProt Q12809); test: Inhibition of human ERG
[26] = Plasma clearance in rhesus monkey at 0.5 mg/kg, iv or 2 mg/kg, po; format: ADME, organism-based, Macaca mulatta
[27] = Volume of distribution in rhesus monkey at 0.5 mg/kg, iv or 2 mg/kg, po; format: ADME, organism-based, Macaca mulatta; conditions: in vivo
[28] = system: Rhesus monkey; test: Total dose normalized AUC in rhesus monkey at 2 mg/kg, po; format: ADME, organism-based, Macaca mulatta; conditions: in vivo
[29] = Oral bioavailability in rhesus monkey at 2 mg/kg; format: ADME, organism-based, Macaca mulatta; conditions: in vivo

EC50 [1] [µM]	Emax [2] [%]	IC50 [3] [µM]	IC50 [4] [µM]	IC50 [6] [µM]	EC50 [8] [µM]	Vd [9] [L/kg]	clearance [10] [mL/min/kg]	half-life [12] [h]	AUC/dose [13] [µM·h/mg/kg]	bioavailability [15] [%]	AUC/dose [21] [µM·h/mg/kg]	SMILES	IC50 [5] [µM]	AC50 [7] [µM]	IC50 [25] [µM]	other results
0.0015	101	> 20	> 20	> 10	0.827	21	102	2.6	0.05	16	0.29	O=C(c1ccc(C[C@@H]2CC[C@H]([C@H](O)c3ccccc3)N2)cc1)N1CCN(Cc2nnn(CC(F)F)n2)CC1	> 30	> 100	–	CL free [11]: 182 mL/min/kg; fAUC/dose [14]: 0.03 µM·h/mg/kg; fraction unbound [16]: 0.56; clearance [17]: 22 mL/min/kg; CL free [18]: 34 mL/min/kg; Vd [19]: 13 L/kg; half-life [20]: 8.5 h; fAUC/dose [22]: 0.19 µM·h/mg/kg; bioavailability [23]: 20%; fraction unbound [24]: 0.65
0.0052	99	> 20	> 20	> 10	1.39	–	–	–	–	–	–	O=C(c1ccc(C[C@@H]2CC[C@H]([C@H](O)c3ccccc3)N2)cc1)N1CCN(Cc2nnn(CC3CC3)n2)CC1	> 30	70	39.4	–
0.0016	113	> 20	> 20	> 10	0.065	38	105	5.4	0.3	< 1	–	O=C(c1ccc(C[C@@H]2CC[C@H]([C@H](O)c3ccccc3)N2)cc1)N1CCN(Cc2ncn(CC(F)(F)F)n2)CC1	> 30	–	> 60	–
0.0029	108	> 20	> 20	> 10	0.026	57	111	7.3	0.29	< 1	–	O=C(c1ccc(C[C@@H]2CC[C@H]([C@H](O)c3ccccc3)N2)cc1)N1CCN(Cc2ncn(CC(F)F)n2)CC1	> 30	–	–	–
–	–	–	–	–	–	–	–	–	0.21	–	0.46	CCc1nnc([C@H]2[C@@H]3CN(C(=O)c4ccc(C[C@@H]5CC[C@H]([C@H](O)c6ccccc6)N5)cc4)C[C@@H]32)o1	–	–	–	clearance [26]: 30 mL/min/kg; Vd [27]: 5.2 L/kg; AUC/dose [28]: 0.06 µM·h/mg/kg; bioavailability [29]: 5%
